For this assay, the system named is SE-expressing peptides and tetrameric proteins. The experiment in a line: SPR binding of CRT variants. To be noted: citrullinated CRT compared to non-citrullinated CRT. The gist of the method: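 Native, PAD-citrullinated or Arg→Ala mouse CRT was immobilised at 3000 RU. Analytes were 15mer SE-positive or SE-negative control peptides at 330 μM, and HLA-DR tetramers (SE-positive or SE-negative) at 250 nM.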

B1: Cit-CRT: recombinant mouse CRT citrullinated in vitro with PAD from rabbit skeleton muscle (protein, UniProt P14211 18-416, looked up)
Calreticulin: DPAIYFKEQFLDGDAWTNRWVESKHKSDFGKFVLSSGKFYGDLEKDKGLQTSQDARFYALSAKFEPFSNKGQTLVVQFTVKHEQNIDCGGGYVKLFPSGLDQKDMHGDSEYNIMFGPDICGPGTKKVHVIFNYKGKNVLINKDIRCKDDEFTHLYTLIVRPDNTYEVKIDNSQVESGSLEDDWDFLPPKKIKDPDAAKPEDWDERAKIDDPTDSKPEDWDKPEHIPDPDAKKPEDWDEEMDGEWEPPVIQNPEYKGEWKPRQIDNPDYKGTWIHPEIDNPEYSPDANIYAYDSFAVLGLDLWQVKSGTIFDNFLITNDEAYAEEFGNETWGVTKAAEKQMKDKQDEEQRLKEEEEDKKRKEEEEAEDKEDDDDRDEDEDEEDEKEEDEEESPGQAKDEL
modifications: citrullinated
B1: the “interaction with the SE ligand (in words)” value is given as “higher affinity for the SE ligand”.

(Values after PMC3582785 (Arthritis and rheumatism, 2013).)
